As a reminder, the IC50 is the concentration needed to halve the response being measured. Low values mean higher potency, high ones lower potency. The term inhibition denotes the drop in the measured response relative to a control, in per cent. Lower therefore signals a weak effect.

31 compounds from ChEMBL document CHEMBL3352186, “Modification and biological evaluation of thiazole derivatives as novel inhibitors of metastatic cancer cell migration and invasion” (J Med Chem, 2014) can be followed below.

Assay [1] relates to MDA-MB-231. Description: Antimigratory activity in human MDA-MB-231 cells after 24 hrs using transwell system by light microscopy. The note with it: MDA-MB-231, 24 h. In kind it is functional, cell-based. Put shortly:
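Transwell chambers: 2.5×10^4 cells in serum-free, phenol red-free medium in the upper chamber, with DMEM + 5% FBS below as chemoattractant. Compounds at 10^-8, 10^-7, 10^-6 and 10^-5 M, with 0.1% DMSO vehicle, for 24 h. Membranes were scrubbed, formalin-fixed, methanol-permeabilized and stained with 0.1% crystal violet. Migrated cells were counted by light microscopy per 100× field as % of vehicle. IC50 is the concentration giving 50% migration inhibition.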

The subject of assay [2] is MDA-MB-231. Description: Cytotoxicity against human MDA-MB-231 cells assessed as survival at 1 uM after 5 days. The note with it: MDA-MB-231, 120 h, read-out: Survival. It counts as functional.
The test system of assay [3] is MDA-MB-231. Description: Antiinvasive activity in human MDA-MB-231 cells at 10 uM after 24 hrs by matrigel assay. In kind it is functional. To be noted: MDA-MB-231, 24 h. An outline of the steps:
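Cells serum-starved 24 h, trypsinized and resuspended in medium with DMSO or compound; 2.5×10^4 cells/well seeded on Matrigel-coated inserts. Bottom well held 10% FBS medium with DMSO or 10 μM compound. After 24 h, non-invaded cells were scrubbed off and invaded cells fixed (4% formaldehyde, 10 min, RT), stained with 0.04% crystal violet and counted at 100× in five random fields. Result is % invasion relative to DMSO.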

The next assay has as its system HeLa (Homo sapiens). Description: Induction of disorganization of actin filaments in human HeLa cells assessed as decrease in F-actin staining intensity near cell membrane at 10^-6 M by phalloidin staining.

SMILES strings stand for the structures. Active and inactive are the calls of the source. No cut-off for these calls is given here.

Compound `C#CCn1c(-c2ccccc2)cs/c1=N\C(=O)c1ccccc1` registered an IC50 with MDA-MB-231 [1] of 2.78 µM. Further, the viability at 1 µM in the assay with MDA-MB-231 [2] came to 63%.

Take `Cc1ccc(-c2cn(C)/c(=N/C(=O)c3ccccc3)s2)cc1`: the IC50 in the assay with MDA-MB-231 [1] was over 25 µM. Besides, in the assay on MDA-MB-231 [2], the viability at 1 µM worked out at 113%.

In the case of `C#CCN(C(=O)c1ccccc1)c1nc(-c2ccc(C)cc2C)cs1`, the IC50 in the assay on MDA-MB-231 [1] amounted to 0.321 µM. Besides, the viability at 1 µM with MDA-MB-231 [2] was 106%.

With `COc1cccc(C(=O)Nc2nc(-c3cc(OC)c(OC)c(OC)c3)cs2)c1`, the IC50 with MDA-MB-231 [1] was 14 µM. In addition, the viability at 1 µM with MDA-MB-231 [2] is 92.6%.

Regarding `Cn1c(-c2ccc(Br)cc2)cs/c1=N\C(=O)c1ccccc1`, half-maximal inhibition in the assay on MDA-MB-231 [1] (IC50) required 0.125 µM. The viability at 1 µM with MDA-MB-231 [2] stood at 59.3%.

With `Cc1csc(NC(=O)c2ccccc2)n1`, the IC50 in the assay on MDA-MB-231 [1] stood at 12 µM. Further, in the assay with MDA-MB-231 [2], the viability at 1 µM is 103%.

`COc1cccc(C(=O)/N=c2\scc(-c3cc(OC)c(OC)c(OC)c3)n2C)c1` came in with an IC50 in the assay with MDA-MB-231 [1] of over 50 µM. Also, the viability at 1 µM with MDA-MB-231 [2] worked out at 104%.

As for `Cc1s/c(=N\C(=O)c2ccccc2)n(C)c1-c1ccc(F)cc1`, in the assay on MDA-MB-231 [1], the IC50 is 0.847 µM. Also, in the assay on MDA-MB-231 [2], the viability at 1 µM is 83.8%.

`C=CCn1c(-c2ccccc2)cs/c1=N\C(=O)c1ccccc1`: in the assay on MDA-MB-231 [1], half-maximal inhibition (IC50) required 1.2 µM. Besides, the viability at 1 µM in the assay with MDA-MB-231 [2] came out at 64.8%.

Take `COc1cc(-c2csc(N(C)C(=O)c3ccccc3)n2)cc(OC)c1OC`: inhibition with MDA-MB-231 [1] was half-maximal at 10 µM (IC50). The viability at 1 µM in the assay on MDA-MB-231 [2] worked out at 96.4%.

Compound `COc1cc(C(=O)/N=c2\scc(-c3cc(OC)c(OC)c(OC)c3)n2C)cc(OC)c1OC` showed a 50% inhibitory concentration (IC50) with MDA-MB-231 [1] of 1.96 µM. The viability at 1 µM in the assay with MDA-MB-231 [2] amounted to 81.5%.

`COc1ccc(C(=O)Nc2nc(-c3cc(OC)c(OC)c(OC)c3)cs2)cc1` gave an IC50 in the assay with MDA-MB-231 [1] of over 25 µM. Besides, the viability at 1 µM in the assay on MDA-MB-231 [2] is 93.8%.

As to `COc1ccc(C(=O)Nc2nc(-c3cc(OC)c(OC)c(OC)c3)cs2)c(OC)c1`, the IC50 with MDA-MB-231 [1] is over 50 µM. Further, in the assay with MDA-MB-231 [2], the viability at 1 µM amounted to 93.8%.

In the assay on MDA-MB-231 [1], `Cn1c(-c2cc(C(F)(F)F)cc(C(F)(F)F)c2)cs/c1=N\C(=O)c1ccccc1` gave a 50% inhibitory concentration (IC50) of 0.0961 µM. Further, the viability at 1 µM with MDA-MB-231 [2] worked out at 79.8%.

In the case of `O=C(Nc1nc(-c2ccc(Br)cc2)cs1)c1ccccc1`, the half-maximal inhibitory concentration (IC50) in the assay with MDA-MB-231 [1] stood at 9.5 µM. In the assay with MDA-MB-231 [2], the viability at 1 µM is 82.2%.

In the assay with MDA-MB-231 [1], `CCCN(C(=O)c1ccccc1)c1nc(-c2ccccc2)cs1` showed an IC50 of 0.077 µM. Also, in the assay with MDA-MB-231 [2], the viability at 1 µM was found to be 116%. For the same compound, in the assay on MDA-MB-231 [3], the inhibition at 10 µM was over 50%. Besides, the result in the assay with HeLa (Homo sapiens) was Active.

In the case of `Cc1ccc(-c2cnc(N(C)C(=O)c3ccccc3)s2)cc1`, the IC50 in the assay with MDA-MB-231 [1] is 1.09 µM. Further, in the assay on MDA-MB-231 [2], the viability at 1 µM is 59.3%.

The compound `Cc1sc(NC(=O)c2ccccc2)nc1-c1ccc(F)cc1` displayed an IC50 in the assay on MDA-MB-231 [1] of 9.1 µM. For the same compound, in the assay on MDA-MB-231 [2], the viability at 1 µM was 53.7%.

`Cn1c(C2CC2)cs/c1=N\C(=O)c1ccccc1` gave an IC50 in the assay on MDA-MB-231 [1] of 0.104 µM. The viability at 1 µM in the assay on MDA-MB-231 [2] is 90.7%.

In turn, `CCn1c(-c2ccc(C)cc2C)cs/c1=N\C(=O)c1ccccc1` returned an IC50 with MDA-MB-231 [1] of 1.95 µM. In addition, the viability at 1 µM in the assay with MDA-MB-231 [2] worked out at 142%. For the same compound, in the assay with MDA-MB-231 [3], the inhibition at 10 µM is over 50%.

Compound `CN(C(=O)c1ccccc1)c1nc(-c2ccc(Br)cc2)cs1` yielded an IC50 in the assay with MDA-MB-231 [1] of 0.317 µM. Further, the viability at 1 µM in the assay with MDA-MB-231 [2] was determined as 65.4%.

As to `Cc1sc(N(C)C(=O)c2ccccc2)nc1-c1ccc(F)cc1`, in the assay on MDA-MB-231 [1], the IC50 was determined as 1.62 µM. In addition, in the assay with MDA-MB-231 [2], the viability at 1 µM came out at 108%.

Consider `COc1cc(C(=O)Nc2nc(-c3cc(OC)c(OC)c(OC)c3)cs2)cc(OC)c1OC`, for which the IC50 in the assay with MDA-MB-231 [1] was found to be 1.03 µM. Moreover, the viability at 1 µM with MDA-MB-231 [2] turned out to be 77.6%.

In the assay on MDA-MB-231 [1], `COc1ccccc1C(=O)N(C)c1nc(-c2cc(OC)c(OC)c(OC)c2)cs1` displayed an IC50 of over 25 µM. In addition, the viability at 1 µM in the assay on MDA-MB-231 [2] came to 109%.

In the case of `COc1cccc(C(=O)N(C)c2nc(-c3cc(OC)c(OC)c(OC)c3)cs2)c1`, 0.646 µM corresponded to half-maximal inhibition with MDA-MB-231 [1] (IC50). For the same compound, the viability at 1 µM in the assay with MDA-MB-231 [2] was determined as 88.9%.

In turn, `CCn1c(-c2ccccc2)cs/c1=N\C(=O)c1ccccc1` came in with an IC50 in the assay with MDA-MB-231 [1] of 0.0515 µM. For the same compound, the viability at 1 µM in the assay with MDA-MB-231 [2] came to 68.5%.

Turning to `COc1cc(C(=O)N(C)c2nc(-c3cc(OC)c(OC)c(OC)c3)cs2)cc(OC)c1OC`, half-maximal inhibition in the assay with MDA-MB-231 [1] (IC50) required 0.47 µM. The viability at 1 µM in the assay with MDA-MB-231 [2] came to 115%.

With `COc1ccc(C(=O)N(C)c2nc(-c3cc(OC)c(OC)c(OC)c3)cs2)cc1`, half-maximal inhibition with MDA-MB-231 [1] (IC50) required 0.312 µM. The viability at 1 µM with MDA-MB-231 [2] came out at 100%.

Regarding `Cn1c(-c2cccc(Cl)c2)cs/c1=N\C(=O)c1ccccc1`, the half-inhibitory concentration (IC50) with MDA-MB-231 [1] amounted to 0.367 µM. Besides, the viability at 1 µM with MDA-MB-231 [2] came to 35.2%.

On to `Cc1cs/c(=N\C(=O)c2ccccc2)n1C`, for which, in the assay on MDA-MB-231 [1], the IC50 was 15 µM. Further, the viability at 1 µM with MDA-MB-231 [2] came to 103%.

Take `O=C(Nc1nc(-c2cccc(Br)c2)cs1)c1ccccc1`: the IC50 in the assay with MDA-MB-231 [1] came to 10 µM. Further, the viability at 1 µM with MDA-MB-231 [2] was determined as 78%.
